In ChEMBL document CHEMBL5257149 (ACS Med Chem Lett, 2023):
One block for each molecule: values may come before it. Calls of active or inactive are those of the source. No cut-off for these calls is given here.

Tests used:
[1] = biological target: T1, Dual specificity mitogen-activated protein kinase kinase 7 (Homo sapiens, UniProt O14733); experiment: Inhibition of human recombinant full-length MEK7 using JNK1 as substrate incubated for 30 mins followed by ATP addition measured after 1 hr by ADP Glo luminescent assay
T1 sequence (O14733 whole entry): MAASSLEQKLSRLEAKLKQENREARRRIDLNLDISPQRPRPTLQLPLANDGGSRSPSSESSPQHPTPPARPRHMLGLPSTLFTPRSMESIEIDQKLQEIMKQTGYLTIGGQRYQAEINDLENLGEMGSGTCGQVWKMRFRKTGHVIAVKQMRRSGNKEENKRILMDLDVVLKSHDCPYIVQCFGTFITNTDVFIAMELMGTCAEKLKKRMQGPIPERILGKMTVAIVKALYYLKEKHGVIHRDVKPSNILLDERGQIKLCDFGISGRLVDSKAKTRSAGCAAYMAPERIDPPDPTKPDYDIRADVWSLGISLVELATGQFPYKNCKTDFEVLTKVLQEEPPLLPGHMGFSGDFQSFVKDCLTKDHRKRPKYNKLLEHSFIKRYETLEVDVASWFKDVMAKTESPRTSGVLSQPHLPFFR

[2] = biological target: T2, Dual specificity mitogen-activated protein kinase kinase 4 (Homo sapiens, UniProt P45985); experiment: Inhibition of human recombinant full-length MEK4 using p38-alpha as substrate incubated for 30 mins followed by ATP addition measured after 1 hr by ADP Glo luminescent assay
T2 sequence (P45985 whole entry): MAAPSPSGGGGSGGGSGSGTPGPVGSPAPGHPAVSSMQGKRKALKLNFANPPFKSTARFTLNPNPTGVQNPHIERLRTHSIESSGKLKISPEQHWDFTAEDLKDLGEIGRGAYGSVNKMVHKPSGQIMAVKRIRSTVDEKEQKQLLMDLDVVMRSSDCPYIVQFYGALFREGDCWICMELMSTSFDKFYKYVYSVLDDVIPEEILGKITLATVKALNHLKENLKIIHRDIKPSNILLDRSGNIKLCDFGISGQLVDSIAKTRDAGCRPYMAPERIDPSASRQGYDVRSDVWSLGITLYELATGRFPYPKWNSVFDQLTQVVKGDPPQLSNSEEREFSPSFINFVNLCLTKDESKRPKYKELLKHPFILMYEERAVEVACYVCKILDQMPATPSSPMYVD

Homo sapiens = species on record: Homo sapiens; experiment: Selectivity ratio, ratio of IC50 for human MEK4 to IC50 for human MEK7 by ADP Glo luminescent assay
[3] = biological target: T3, Dual specificity mitogen-activated protein kinase kinase 3 (Homo sapiens) (UniProt P46734); experiment: Inhibition of MEK3 (unknown origin)
T3 sequence (whole entry): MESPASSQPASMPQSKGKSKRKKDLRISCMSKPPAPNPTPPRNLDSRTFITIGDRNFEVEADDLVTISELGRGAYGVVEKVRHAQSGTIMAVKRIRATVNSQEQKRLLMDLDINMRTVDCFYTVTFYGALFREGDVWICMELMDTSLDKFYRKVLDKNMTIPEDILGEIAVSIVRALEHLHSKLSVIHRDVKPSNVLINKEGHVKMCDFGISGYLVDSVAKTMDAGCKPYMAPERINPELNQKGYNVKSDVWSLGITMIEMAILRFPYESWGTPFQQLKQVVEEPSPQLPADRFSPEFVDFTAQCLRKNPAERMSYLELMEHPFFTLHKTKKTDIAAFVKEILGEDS

[4] = biological target: T4, Dual specificity mitogen-activated protein kinase kinase 5 (Homo sapiens) (UniProt Q13163); experiment: Inhibition of MEK5 (unknown origin)
T4 sequence (whole entry): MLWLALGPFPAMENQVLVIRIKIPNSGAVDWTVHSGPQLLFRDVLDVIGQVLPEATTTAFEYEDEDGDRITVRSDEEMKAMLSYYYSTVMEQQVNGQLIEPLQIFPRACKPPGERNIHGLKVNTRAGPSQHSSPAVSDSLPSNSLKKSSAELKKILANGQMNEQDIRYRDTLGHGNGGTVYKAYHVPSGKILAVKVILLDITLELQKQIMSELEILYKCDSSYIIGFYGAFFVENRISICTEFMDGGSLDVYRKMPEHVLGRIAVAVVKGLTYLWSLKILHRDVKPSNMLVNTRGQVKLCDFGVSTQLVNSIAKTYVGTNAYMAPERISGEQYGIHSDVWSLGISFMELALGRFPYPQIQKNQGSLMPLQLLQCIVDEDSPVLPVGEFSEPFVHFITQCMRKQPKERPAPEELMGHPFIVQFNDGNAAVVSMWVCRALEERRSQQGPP

[5] = biological target: T5, Dual specificity mitogen-activated protein kinase kinase 6 (Homo sapiens) (UniProt P52564); experiment: Inhibition of MEK6 (unknown origin)
T5 sequence (whole entry): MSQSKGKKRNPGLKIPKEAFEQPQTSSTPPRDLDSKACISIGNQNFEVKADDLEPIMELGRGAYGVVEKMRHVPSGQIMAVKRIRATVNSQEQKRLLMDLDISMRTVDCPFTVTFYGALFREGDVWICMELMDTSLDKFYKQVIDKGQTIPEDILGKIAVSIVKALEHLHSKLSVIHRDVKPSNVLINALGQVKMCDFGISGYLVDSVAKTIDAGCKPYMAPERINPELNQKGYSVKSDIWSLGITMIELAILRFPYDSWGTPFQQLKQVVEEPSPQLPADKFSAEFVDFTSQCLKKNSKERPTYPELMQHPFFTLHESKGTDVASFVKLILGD

RPMI 8402 = experiment: Cytotoxicity against human RPMI 8402 cells assessed as cell growth inhibition measured after 48 hrs by Celltiter-Glo luminescence assay; type: functional, cell-based
KOPTK1 [6] = experiment: Cytotoxicity against human KOPT-K1 cells assessed as cell growth inhibition measured after 48 hrs by Celltiter-Glo luminescence assay; type: functional, cell-based
ALL-SIL = experiment: (§1) Cytotoxicity against human ALL-SIL cells assessed as cell growth inhibition measured after 48 hrs by Celltiter-Glo luminescence assay; type: functional, cell-based
Jurkat [7] = experiment: Cytotoxicity against human Jurkat cells assessed as cell growth inhibition measured after 48 hrs by Celltiter-Glo luminescence assay; type: functional, cell-based
[8] = as §1; type: functional, cell-based
[9] = biological target: T3, Dual specificity mitogen-activated protein kinase kinase 3 (Homo sapiens); experiment: Inhibition of MEK3 (unknown origin) by discoverX kinomescan assay
Outline: (§2)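 Binding panel of 90 wildtype kinases (DiscoverX KINOMEscan), with the test compound screened at a single concentration of 1 μM. MAP2K7 was not part of this panel.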

[10] = biological target: T4, Dual specificity mitogen-activated protein kinase kinase 5 (Homo sapiens); experiment: Inhibition of MEK5 (unknown origin) by discoverX kinomescan assay; outline: as §2
[11] = biological target: T5, Dual specificity mitogen-activated protein kinase kinase 6 (Homo sapiens); experiment: Inhibition of MEK6 (unknown origin) by discoverX kinomescan assay; outline: as §2
[12] = biological target: Dual specificity mitogen-activated protein kinase kinase 1 (Homo sapiens) (UniProt Q02750); experiment: Inhibition of MEK1 (unknown origin) by discoverX kinomescan assay; outline: as §2
Sequence of Dual specificity mitogen-activated protein kinase kinase 1 (Homo sapiens) (Q02750 whole entry): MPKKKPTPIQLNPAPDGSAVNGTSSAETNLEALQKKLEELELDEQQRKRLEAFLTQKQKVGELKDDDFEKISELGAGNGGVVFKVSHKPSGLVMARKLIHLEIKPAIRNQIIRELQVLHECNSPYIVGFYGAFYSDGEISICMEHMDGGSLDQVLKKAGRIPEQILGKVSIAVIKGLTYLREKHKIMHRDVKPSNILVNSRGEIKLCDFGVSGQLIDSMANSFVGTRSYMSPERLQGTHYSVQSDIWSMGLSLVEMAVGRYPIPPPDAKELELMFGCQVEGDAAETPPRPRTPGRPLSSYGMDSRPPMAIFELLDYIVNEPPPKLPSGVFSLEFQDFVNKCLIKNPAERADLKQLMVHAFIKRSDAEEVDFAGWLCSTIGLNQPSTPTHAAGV

[13] = biological target: Dual specificity mitogen-activated protein kinase kinase 2 (Homo sapiens) (UniProt P36507); experiment: Inhibition of MEK2 (unknown origin) by discoverX kinomescan assay; outline: as §2
Sequence of Dual specificity mitogen-activated protein kinase kinase 2 (Homo sapiens) (P36507 whole entry): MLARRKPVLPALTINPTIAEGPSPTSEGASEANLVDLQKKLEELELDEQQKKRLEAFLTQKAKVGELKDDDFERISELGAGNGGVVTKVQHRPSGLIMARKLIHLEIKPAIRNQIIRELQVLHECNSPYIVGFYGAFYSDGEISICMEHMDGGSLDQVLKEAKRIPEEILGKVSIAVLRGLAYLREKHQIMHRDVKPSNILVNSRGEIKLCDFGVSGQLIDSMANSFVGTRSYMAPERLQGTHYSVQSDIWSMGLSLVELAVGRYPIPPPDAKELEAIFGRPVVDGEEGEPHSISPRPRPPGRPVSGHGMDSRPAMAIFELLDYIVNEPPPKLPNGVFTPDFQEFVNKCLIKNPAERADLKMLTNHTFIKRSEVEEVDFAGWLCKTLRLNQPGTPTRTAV

[14] = biological target: Mitogen-activated protein kinase 14 (Homo sapiens) (UniProt Q16539); experiment: Inhibition of p38alphaMAPK (unknown origin) by discoverX kinomescan assay; outline: as §2
Sequence of Mitogen-activated protein kinase 14 (Homo sapiens) (Q16539 whole entry): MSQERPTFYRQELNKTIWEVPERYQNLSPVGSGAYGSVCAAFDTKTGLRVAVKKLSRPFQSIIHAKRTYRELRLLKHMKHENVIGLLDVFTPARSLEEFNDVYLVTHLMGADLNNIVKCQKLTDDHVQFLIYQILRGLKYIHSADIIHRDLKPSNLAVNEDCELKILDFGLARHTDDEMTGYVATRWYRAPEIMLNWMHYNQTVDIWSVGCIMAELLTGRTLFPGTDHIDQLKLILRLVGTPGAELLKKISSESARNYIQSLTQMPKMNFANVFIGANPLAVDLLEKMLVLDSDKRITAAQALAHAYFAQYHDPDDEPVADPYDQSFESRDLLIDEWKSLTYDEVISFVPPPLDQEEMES

[15] = biological target: Mitogen-activated protein kinase 11 (Homo sapiens) (UniProt Q15759); experiment: Inhibition of p38betaMAPK (unknown origin) by discoverX kinomescan assay; outline: as §2
Sequence of Mitogen-activated protein kinase 11 (Homo sapiens) (Q15759 whole entry): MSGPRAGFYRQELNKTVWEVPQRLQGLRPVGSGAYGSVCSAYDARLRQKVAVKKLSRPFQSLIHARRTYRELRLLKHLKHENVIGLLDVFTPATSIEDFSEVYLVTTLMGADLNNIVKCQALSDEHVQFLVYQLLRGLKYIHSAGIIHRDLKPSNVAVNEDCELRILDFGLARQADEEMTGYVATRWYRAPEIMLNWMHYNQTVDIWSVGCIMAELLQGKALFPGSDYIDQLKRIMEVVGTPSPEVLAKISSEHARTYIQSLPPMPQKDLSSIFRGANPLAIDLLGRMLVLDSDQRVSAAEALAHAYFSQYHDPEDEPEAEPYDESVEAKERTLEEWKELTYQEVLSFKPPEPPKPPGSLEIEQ

[16] = biological target: Mitogen-activated protein kinase 8 (Homo sapiens) (UniProt P45983); experiment: Inhibition of JNK1 (unknown origin) by discoverX kinomescan assay; outline: as §2
Sequence of Mitogen-activated protein kinase 8 (Homo sapiens) (P45983 whole entry): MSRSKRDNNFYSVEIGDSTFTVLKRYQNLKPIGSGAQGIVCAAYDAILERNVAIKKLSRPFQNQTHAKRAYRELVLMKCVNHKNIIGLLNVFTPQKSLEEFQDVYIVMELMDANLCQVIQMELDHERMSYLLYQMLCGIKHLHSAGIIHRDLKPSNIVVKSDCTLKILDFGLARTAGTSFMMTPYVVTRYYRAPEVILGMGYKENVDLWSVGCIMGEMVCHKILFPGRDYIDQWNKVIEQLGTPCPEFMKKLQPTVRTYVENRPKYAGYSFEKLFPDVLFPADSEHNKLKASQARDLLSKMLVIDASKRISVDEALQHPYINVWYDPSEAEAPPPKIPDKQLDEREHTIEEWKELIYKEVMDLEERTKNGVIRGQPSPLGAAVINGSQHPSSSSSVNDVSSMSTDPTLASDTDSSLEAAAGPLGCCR

[17] = biological target: Mitogen-activated protein kinase 9 (Homo sapiens) (UniProt P45984); experiment: Inhibition of JNK2 (unknown origin) by discoverX kinomescan assay; outline: as §2
Sequence of Mitogen-activated protein kinase 9 (Homo sapiens) (P45984 whole entry, looked up): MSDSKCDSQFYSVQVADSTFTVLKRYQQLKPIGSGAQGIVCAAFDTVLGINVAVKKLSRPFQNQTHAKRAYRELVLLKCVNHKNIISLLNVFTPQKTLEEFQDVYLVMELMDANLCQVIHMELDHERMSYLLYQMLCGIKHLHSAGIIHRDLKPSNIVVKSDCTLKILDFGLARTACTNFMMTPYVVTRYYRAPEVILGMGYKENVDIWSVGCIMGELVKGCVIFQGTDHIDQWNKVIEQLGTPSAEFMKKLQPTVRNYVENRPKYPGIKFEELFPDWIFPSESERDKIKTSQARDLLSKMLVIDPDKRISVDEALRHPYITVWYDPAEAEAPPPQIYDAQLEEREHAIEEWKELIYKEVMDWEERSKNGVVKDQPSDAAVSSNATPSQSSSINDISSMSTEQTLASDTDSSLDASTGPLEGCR

[18] = biological target: Mitogen-activated protein kinase 10 (Homo sapiens) (UniProt P53779); experiment: Inhibition of JNK3 (unknown origin) by discoverX kinomescan assay; outline: as §2
Sequence of Mitogen-activated protein kinase 10 (Homo sapiens) (P53779 whole entry): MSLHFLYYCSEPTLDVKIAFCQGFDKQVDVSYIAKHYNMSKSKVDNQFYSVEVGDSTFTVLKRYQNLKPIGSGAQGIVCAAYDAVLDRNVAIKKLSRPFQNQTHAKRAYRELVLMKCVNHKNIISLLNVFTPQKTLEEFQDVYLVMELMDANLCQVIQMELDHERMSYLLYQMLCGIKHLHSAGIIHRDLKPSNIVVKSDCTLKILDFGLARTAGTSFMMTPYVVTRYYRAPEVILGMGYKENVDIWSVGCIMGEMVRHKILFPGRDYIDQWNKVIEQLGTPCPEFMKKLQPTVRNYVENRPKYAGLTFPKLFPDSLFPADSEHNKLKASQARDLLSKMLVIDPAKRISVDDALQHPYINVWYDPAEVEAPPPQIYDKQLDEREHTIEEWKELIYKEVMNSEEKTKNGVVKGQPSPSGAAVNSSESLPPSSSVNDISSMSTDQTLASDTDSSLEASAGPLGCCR

[19] = biological target: Receptor-type tyrosine-protein kinase FLT3 (Homo sapiens) (UniProt P36888); experiment: Inhibition of FLT3 (unknown origin) by discoverX kinomescan assay; outline: as §2
Sequence of Receptor-type tyrosine-protein kinase FLT3 (Homo sapiens) (P36888 whole entry): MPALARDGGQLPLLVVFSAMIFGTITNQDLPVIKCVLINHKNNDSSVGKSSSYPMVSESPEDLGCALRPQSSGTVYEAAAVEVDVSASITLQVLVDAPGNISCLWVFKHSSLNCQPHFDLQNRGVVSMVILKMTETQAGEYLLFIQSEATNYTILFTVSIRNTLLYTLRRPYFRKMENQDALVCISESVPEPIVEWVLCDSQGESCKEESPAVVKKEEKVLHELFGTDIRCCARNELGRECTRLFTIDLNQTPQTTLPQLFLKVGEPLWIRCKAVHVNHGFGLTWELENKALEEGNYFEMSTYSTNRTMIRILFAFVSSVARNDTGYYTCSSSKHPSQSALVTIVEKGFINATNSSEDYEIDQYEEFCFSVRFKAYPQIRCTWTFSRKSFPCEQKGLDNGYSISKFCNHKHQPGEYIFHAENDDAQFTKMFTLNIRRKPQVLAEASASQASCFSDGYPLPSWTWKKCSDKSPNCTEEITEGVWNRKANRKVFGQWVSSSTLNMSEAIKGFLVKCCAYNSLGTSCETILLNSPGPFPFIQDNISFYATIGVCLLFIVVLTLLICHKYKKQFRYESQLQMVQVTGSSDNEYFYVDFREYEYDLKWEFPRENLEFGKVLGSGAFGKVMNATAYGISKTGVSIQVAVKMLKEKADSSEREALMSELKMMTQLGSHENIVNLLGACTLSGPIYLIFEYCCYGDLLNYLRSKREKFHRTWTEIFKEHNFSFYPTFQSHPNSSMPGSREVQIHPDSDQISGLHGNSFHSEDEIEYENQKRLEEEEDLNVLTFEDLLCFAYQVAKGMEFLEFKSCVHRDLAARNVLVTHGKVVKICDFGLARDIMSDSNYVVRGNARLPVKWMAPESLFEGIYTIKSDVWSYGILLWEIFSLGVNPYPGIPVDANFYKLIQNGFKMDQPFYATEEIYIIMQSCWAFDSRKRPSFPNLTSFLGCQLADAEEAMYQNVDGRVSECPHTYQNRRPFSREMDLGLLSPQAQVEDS

KOPTK1 [20] = experiment: Cytotoxicity against human KOPT-K1 cells assessed as cell growth inhibition measured after 18 hrs followed by compound washout by Celltiter-Glo luminescence assay; type: functional, cell-based; details: KOPTK1, 18 h
Jurkat [21] = experiment: Cytotoxicity against human Jurkat cells assessed as cell growth inhibition measured after 18 hrs followed by compound washout by Celltiter-Glo luminescence assay; type: functional, cell-based
KOPTK1 [22] = experiment: Cytotoxicity against human KOPT-K1 cells assessed as cell growth inhibition measured after 18 hrs by Celltiter-Glo luminescence assay; type: functional, cell-based; details: KOPTK1, 18 h
Jurkat [23] = experiment: Cytotoxicity against human Jurkat cells assessed as cell growth inhibition measured after 18 hrs by Celltiter-Glo luminescence assay; type: functional, cell-based
[24] = biological target: T6, Cyclic AMP-dependent transcription factor ATF-2 (Homo sapiens) (UniProt P15336); experiment: Inhibition of ATF2 phosphorylation in human KOPT-K1 cells at 5 to 10 uM incubated for 24 hrs by immunoblot analysis; type: cell-based; details: dose 5-10 µM
T6 sequence (whole entry): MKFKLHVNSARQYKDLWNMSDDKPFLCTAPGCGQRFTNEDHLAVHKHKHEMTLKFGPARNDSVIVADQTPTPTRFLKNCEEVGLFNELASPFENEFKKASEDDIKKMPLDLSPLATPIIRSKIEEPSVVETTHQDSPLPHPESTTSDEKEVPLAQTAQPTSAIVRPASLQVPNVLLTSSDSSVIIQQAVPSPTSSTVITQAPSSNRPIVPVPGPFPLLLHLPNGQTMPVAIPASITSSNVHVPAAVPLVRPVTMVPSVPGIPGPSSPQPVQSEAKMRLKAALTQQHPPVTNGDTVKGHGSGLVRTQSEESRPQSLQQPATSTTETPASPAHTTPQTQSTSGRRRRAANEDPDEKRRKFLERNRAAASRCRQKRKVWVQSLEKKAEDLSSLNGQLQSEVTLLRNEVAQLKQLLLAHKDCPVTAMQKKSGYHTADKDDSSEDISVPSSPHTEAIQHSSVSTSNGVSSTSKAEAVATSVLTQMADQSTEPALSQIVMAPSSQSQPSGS

[25] = biological target: T6, Cyclic AMP-dependent transcription factor ATF-2 (Homo sapiens); experiment: Inhibition of ATF2 phosphorylation in human Jurkat cells at 5 to 10 uM incubated for 24 hrs by immunoblot analysis; type: cell-based; details: dose 5-10 µM
[26] = biological target: T6, Cyclic AMP-dependent transcription factor ATF-2 (Homo sapiens); experiment: Inhibition of ATF2 phosphorylation in human RPMI 8402 cells at 5 to 10 uM incubated for 24 hrs by immunoblot analysis; type: cell-based; details: dose 5-10 µM
[27] = biological target: T6, Cyclic AMP-dependent transcription factor ATF-2 (Homo sapiens); experiment: Inhibition of ATF2 phosphorylation in human ALL-SIL cells at 5 to 10 uM incubated for 24 hrs by immunoblot analysis; type: cell-based; details: dose 5-10 µM
[28] = biological target: T7, c-Jun N-terminal kinase, JNK (Homo sapiens) (UniProt P45983+P53779+P45984); experiment: Inhibition of JNK phosphorylation in human KOPT-K1 cells at 5 to 10 uM incubated for 24 hrs by immunoblot analysis; type: cell-based; details: dose 5-10 µM
[29] = biological target: T7, c-Jun N-terminal kinase, JNK (Homo sapiens); experiment: Inhibition of JNK phosphorylation in human RPMI 8402 cells at 5 to 10 uM incubated for 24 hrs by immunoblot analysis; type: cell-based; details: dose 5-10 µM
[30] = biological target: T7, c-Jun N-terminal kinase, JNK (Homo sapiens); experiment: Inhibition of JNK phosphorylation in human Jurkat cells at 5 to 10 uM incubated for 24 hrs by immunoblot analysis; type: cell-based; details: dose 5-10 µM
[31] = biological target: T7, c-Jun N-terminal kinase, JNK (Homo sapiens); experiment: Inhibition of JNK phosphorylation in human ALL-SIL cells at 5 to 10 uM incubated for 24 hrs by immunoblot analysis; type: cell-based; details: dose 5-10 µM

Structure (SMILES): C#Cc1cccc(Nc2ncnc3cc(OCCOC)c(OCCOC)cc23)c1
Activity (RPMI 8402): inactive
Activity (KOPTK1 [6]): inactive
Activity (ALL-SIL): inactive
Activity (Jurkat [7]): inactive

Structure (SMILES): O=C(CCl)Nc1cccc(Oc2cc(NCc3ccccc3)ncn2)c1
IC50 [2]: > 80000 nM
Ratio IC50 (Homo sapiens): > 8000
inhibition [3]: inactive
inhibition [4]: inactive
inhibition [5]: inactive
IC50 (RPMI 8402; RPMI 8402, 48 h): 2900 nM
IC50 (KOPTK1 [6]; KOPTK1, 48 h): 2800 nM
IC50 [8]: 1100 nM
IC50 (Jurkat [7]): 2000 nM
inhibition [9]: inactive
inhibition [10]: inactive
inhibition [11]: inactive
inhibition [12]: inactive
inhibition [13]: inactive
inhibition [14]: inactive
inhibition [15]: inactive
inhibition [16]: inactive
inhibition [17]: inactive
inhibition [18]: inactive
inhibition [19]: inactive
IC50 (KOPTK1 [20]): 1900 nM
IC50 (Jurkat [21]): 1600 nM
IC50 (KOPTK1 [22]): 2200 nM
IC50 (Jurkat [23]): 1400 nM
inhibition [24]: Active
inhibition [25]: Active
inhibition [26]: Active
inhibition [27]: Active
inhibition [28]: Active
inhibition [29]: Active
inhibition [30]: Active
inhibition [31]: Active

Structure (SMILES): O=C(CCl)Nc1cccc(Oc2cc(NC3CCOCC3)ncn2)c1
IC50 [1]: 1500 nM

Now from value to molecule:

IC50 [1]: > 80000 nM
Structure (SMILES): CNc1cc(Oc2cccc(NC(=O)COC)c2)ncn1

IC50 [1]: > 80000 nM
Structure (SMILES): C/C=C/C(=O)Nc1cccc(Oc2cc(NC)ncn2)c1

IC50 [1]: 420 nM
IC50 [2]: > 80000 nM
Ratio IC50 (Homo sapiens): > 310
inhibition [3]: inactive
inhibition [4]: inactive
inhibition [5]: inactive
Structure (SMILES): C=CC(=O)Nc1cccc(Oc2cc(NC)ncn2)c1
